Type in all cases: in vivo, human
Test [1] deals with relapsed and/or refractory lymphoma or MM. As to the kind of experiment: Antitumor activity: disease response.
The next test has as its system CDT-1. As to the kind of experiment: Skin punch biopsy immunohistochemistry, CDT-1. The following applies: 3–6 hours after second dose of cycle 1. In outline:
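IV infusion over 1 h. 2 mm skin punch biopsies were taken at screening and 3–6 h after the cycle 1 dose on day 2 (schedule A) or day 4 (schedule B). On 5 µm sections, CC1 antigen retrieval ran 20 min. Primary antibody was applied 1 h at room temperature, then alkaline phosphatase secondary 32 min, developed with NBT/BCIP. Slides were counterstained and imaged at 20x. Signal was percent stained area of the basal epithelial region.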

A further test concerns NQO1. Put plainly: Whole blood reverse-transcriptase-PCR of NRF-2-regulated genes. The following applies: approximate. In outline: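 Whole blood was collected in PAXgene tubes at screening, at baseline and during cycle 1. Schedule A: day 1 at 4 and 8 h, day 2 pre-dose, day 5. Schedule B: days 1 and 11 at 4, 8 and 23 h, pre-dose days 4 and 11, day 15. Eight genes were assayed by RT-PCR, with ΔCt against four housekeeping genes (18S, B2M, RPLP0, UBC). Percent change = (2^−(post ΔCt − baseline ΔCt) − 1) × 100. Undetermined Ct was set to 40.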

Each structure is given as a SMILES string.

In the case of `NS(=O)(=O)OC[C@@H]1C[C@@H](n2ccc3c(N[C@H]4CCc5ccccc54)ncnc32)C[C@@H]1O` [pevonedistat], the figures for the “Duration of SD” value in test [1] (5 MM patients who received ≥5 cycles) and in test [1] (7 lymphoma patients who received ≥5 cycles) were 3.22–6.01 months and 3.25–9.53 months, respectively. For the same compound, the “Best response in MM patients” value in test [1] (MM patients) is “best responses of only SD”. In addition, the “CDT-1 expression level in skin biopsies vs baseline” value in the test on CDT-1 is “increases”. For the same compound, the “NQO1 expression in whole blood, maximal change from baseline” value in the test with NQO1 (doses of 25–83 mg/m^2, cycle 1 day 1) is 250% to 400%; in the test with NQO1 (doses of 110–261 mg/m^2, cycle 1 day 1) it was 700% to 800%.

For the origin of these results see publication PMC5694347 (Clinical cancer research : an official journal of the …, 2015).
